This note sets out measurements from PubChem BioAssay.

The source made the active and inactive calls.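 Rule for the calls, unless noted: active = GFP response above 150% of the DMSO level; inconclusive = fewer than 70 events counted for a yeast strain; inactive = the rest.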

A short description of assay [1]: RPL19A-GFP modulators, yeast TOR pathway, confirmation, cell-based, S. cerevisiae, flow cytometry, cherry picks, mother/daughter gates (AID 2270;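 active = GFP response below 50% of the DMSO control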). The note with it: S. cerevisiae RPL19A-GFP strain, 3 h, at 10 µM, stronger effect = lower value, 100 = same GFP as DMSO wells. (In general: A flow cytometer gives signals particle by particle.)
Assay [2] can be described thus: LAP4-GFP expression modulators in yeast, confirmation, cell-based, cherry picks, flow cytometry, mother/daughter gates (AID 2271;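 active = GFP response above 150% of the DMSO control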;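 note: ratio of sample to DMSO plate mean so 100% equals DMSO level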). Particulars: S. cerevisiae LAP4-GFP strain, 3 h, at 10 µM, stronger effect = higher value, 100 means same as DMSO control. The essentials: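 material = Alexa 633-stained baker's yeast GFP-fusion strain | amount = 0.2 OD600 cells | schedule = 30 °C, 3 h compound incubation, rotating | signal = GFP by flow cytometry | measure = per-gate (all, mother, daughter) GFP response vs DMSO | controls = positive rapamycin (400 ng/mL), negative DMSO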

Assay [3] can be described thus: modulators of MEP2-GFP levels in yeast, confirmation, S. cerevisiae, flow cytometry GFP, cherry picks (AID 2272;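 active = GFP response above 150% of the DMSO control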;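 note: ratio of well signal to plate DMSO mean so 100% equals DMSO level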). Particulars: S. cerevisiae MEP2-GFP strain, 3 h, at 10 µM, stronger effect = higher value.
The nature of assay [4]: AGP1-GFP expression modulators, hit retest, confirmation, cell-based, flow cytometry, S. cerevisiae, cherry picks (AID 2273).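 Note: median GFP channel fluorescence over the whole cell population gate.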 The note with it: S. cerevisiae AGP1-GFP strain, 3 h, at 10 µM.
The nature of assay [5]: modulators of CIT2-GFP expression in yeast, confirmation, S. cerevisiae, GFP fusion, cherry picks, mother/daughter gates (AID 2274). The note with it: S. cerevisiae CIT2-GFP strain, flow cytometry, 3 h, at 10 µM, stronger effect = higher value.
[6] abbreviates: measured here: daughter cell gate.
Where [7] appears, read: measured here: mother cell gate.
The mark [8] stands for this setting: measured here: daughter cell gate response.
Where [9] appears, read: measured here: mother cell gate response.

`CC[n+]1ccc(/C=C/c2c[nH]c3ccccc23)cc1`: the GFP response vs DMSO in assay [1] was 100% (inactive); in assay [1] (setting [6]), 101%; in assay [1] (setting [7]), 98.8%; in assay [3], 128% (inactive). For the same compound, the GFP response relative to DMSO is 104% (inactive) in assay [2], 104% in assay [2] (setting [8]) and 105% in assay [2] (setting [9]). Besides, the GFP response, % of DMSO in assay [4] was 102% (inactive); in assay [5], 117% (inactive); in assay [5] (setting [6]), 119%; in assay [5] (setting [7]), 119%.
On to `CN1C(=O)/C(=N\OC(=O)c2cccc3ccccc23)c2ccccc21`, for which the GFP response vs DMSO in assay [1] is 102% (inactive); in assay [1] (setting [6]) it was 99.8%; in assay [1] (setting [7]) it was 93.4%; in assay [3], 110% (inactive). In addition, the GFP response relative to DMSO is 163% (active) in assay [2], 140% in assay [2] (setting [8]) and 154% in assay [2] (setting [9]). Moreover, the GFP response, % of DMSO in assay [4] was 88.4% (inactive); in assay [5], 99.3% (inactive); in assay [5] (setting [6]) it was 102%; in assay [5] (setting [7]) it was 80.5%.
For `O=C(/C=C/c1ccnc2ccccc12)c1cccs1`, the GFP response vs DMSO was 101% (inactive) in assay [1], 98.8% in assay [1] (setting [6]), 99.5% in assay [1] (setting [7]) and 126% (inactive) in assay [3]. The GFP response relative to DMSO in assay [2] is 172% (active); in assay [2] (setting [8]) it was 156%; in assay [2] (setting [9]) it was 171%. For the same compound, the GFP response, % of DMSO in assay [4] was 112% (inactive); in assay [5], 90.7% (inactive); in assay [5] (setting [6]), 94.6%; in assay [5] (setting [7]), 84%.
Consider `O=C1Nc2ccccc2C(=O)C1(Cl)Cc1ccccc1` (stereo unspecified), for which the GFP response vs DMSO in assay [1] is 89.6% (inactive); in assay [1] (setting [6]), 91.9%; in assay [1] (setting [7]), 88.3%; in assay [3], 101% (inactive). The GFP response relative to DMSO in assay [2] was 132% (inactive); in assay [2] (setting [8]), 124%; in assay [2] (setting [9]) it was 134%. The GFP response, % of DMSO in assay [4] is 102% (inactive); in assay [5], 94.4% (inactive); in assay [5] (setting [6]), 95.8%; in assay [5] (setting [7]), 90.4%.
For `CCOc1ccccc1-c1noc(CCC(=O)Nc2cccnc2)n1`, the GFP response vs DMSO in assay [1] is 98.4% (inactive); in assay [1] (setting [6]), 99%; in assay [1] (setting [7]) it was 99.2%; in assay [3] it was 111% (inactive). In addition, the GFP response relative to DMSO in assay [2] is 107% (inactive); in assay [2] (setting [8]), 105%; in assay [2] (setting [9]), 110%. The GFP response, % of DMSO in assay [4] is 106% (inactive); in assay [5], 110% (inactive); in assay [5] (setting [6]), 108%; in assay [5] (setting [7]), 112%.
`COc1ccc(NC(=O)CCN2CCN(S(=O)(=O)c3cc(Cl)ccc3OC)CC2)cc1`: the GFP response vs DMSO is 99% (inactive) in assay [1], 97.8% in assay [1] (setting [6]), 94.3% in assay [1] (setting [7]) and 101% (inactive) in assay [3]. The GFP response relative to DMSO in assay [2] is 99.8% (inactive); in assay [2] (setting [8]), 98.2%; in assay [2] (setting [9]), 96.2%. Besides, the GFP response, % of DMSO was 105% (inactive) in assay [4], 102% (inactive) in assay [5], 100% in assay [5] (setting [6]) and 102% in assay [5] (setting [7]).
As for `Cc1ccc(/C=c2\sc3nc(-c4cccs4)nn3c2=O)o1`, the GFP response vs DMSO in assay [1] is 98.6% (inactive); in assay [1] (setting [6]) it was 95.9%; in assay [1] (setting [7]), 95.4%; in assay [3] it was 163% (inactive). Also, the results for the GFP response relative to DMSO in assay [2], in assay [2] (setting [8]) and in assay [2] (setting [9]) were 128% (inactive), 117% and 131%, respectively. Moreover, the GFP response, % of DMSO in assay [4] was 95.4% (inactive); in assay [5], 104% (inactive); in assay [5] (setting [6]), 101%; in assay [5] (setting [7]), 104%.
Regarding `CCOc1ccc(/C=C/C(=O)c2c(O)cc(C)oc2=O)cc1`, the GFP response vs DMSO in assay [1] was 95.1% (inactive); in assay [1] (setting [6]) it was 96.1%; in assay [1] (setting [7]), 94.6%; in assay [3] it was 106% (inactive). Further, the GFP response relative to DMSO in assay [2] was 120% (inactive); in assay [2] (setting [8]), 113%; in assay [2] (setting [9]) it was 126%. Besides, the GFP response, % of DMSO in assay [4] is 107% (inactive); in assay [5], 93.1% (inactive); in assay [5] (setting [6]), 94%; in assay [5] (setting [7]), 92.6%.
As for `COc1ccc(-c2nc(N)n(C(C)=O)n2)cc1`, the GFP response vs DMSO in assay [1] is 103% (inactive); in assay [1] (setting [6]) it was 102%; in assay [1] (setting [7]) it was 104%; in assay [3], 102% (inactive). The results for the GFP response relative to DMSO in assay [2], in assay [2] (setting [8]) and in assay [2] (setting [9]) were 95% (inactive), 97.2% and 95.2%, respectively. Further, the GFP response, % of DMSO in assay [4] was 97.4% (inactive); in assay [5], 110% (inactive); in assay [5] (setting [6]), 110%; in assay [5] (setting [7]), 111%.
On to `Cc1ccc(NC(=S)c2nc3ccccc3[nH]2)cc1`, for which the GFP response vs DMSO in assay [1] was 101% (inactive); in assay [1] (setting [6]), 99.6%; in assay [1] (setting [7]) it was 99.3%; in assay [3], 109% (inactive). Besides, the GFP response relative to DMSO is 125% (inactive) in assay [2], 120% in assay [2] (setting [8]) and 128% in assay [2] (setting [9]). Besides, the GFP response, % of DMSO in assay [4] is 88.3% (inactive); in assay [5], 102% (inactive); in assay [5] (setting [6]) it was 103%; in assay [5] (setting [7]), 99.3%.
On to `O=C1C2C3C=CC(CO)(O3)C2C(=O)N1c1ccc(-c2ccccc2)cc1` (stereo unspecified), for which the GFP response vs DMSO in assay [1] is 109% (inactive); in assay [1] (setting [6]), 103%; in assay [1] (setting [7]) it was 94.9%; in assay [3], 103% (inactive). Also, the GFP response relative to DMSO in assay [2] was 334% (active); in assay [2] (setting [8]), 156%; in assay [2] (setting [9]) it was 304%. Moreover, the GFP response, % of DMSO was 97.8% (inactive) in assay [4], 91.5% (inactive) in assay [5], 97.4% in assay [5] (setting [6]) and 82.1% in assay [5] (setting [7]).
For the compound `CCCC(=O)Nc1ccc(C(=O)/C=C/c2ccc(SC)cc2)cc1`, the GFP response vs DMSO in assay [1] was 99.5% (inactive); in assay [1] (setting [6]) it was 98.1%; in assay [1] (setting [7]), 99.2%; in assay [3] it was 102% (inactive). Moreover, the GFP response relative to DMSO in assay [2] was 105% (inactive); in assay [2] (setting [8]) it was 103%; in assay [2] (setting [9]), 105%. In addition, the GFP response, % of DMSO in assay [4] is 97.2% (inactive); in assay [5], 95.2% (inactive); in assay [5] (setting [6]), 94.8%; in assay [5] (setting [7]) it was 93.4%.
Regarding `COc1cc(NC(=O)c2cccc(C)c2)ccc1NC(=O)c1cc2ccccc2o1`, the GFP response vs DMSO in assay [1] is 102% (inactive); in assay [1] (setting [6]), 103%; in assay [1] (setting [7]), 102%; in assay [3], 99% (inactive). For the same compound, the GFP response relative to DMSO in assay [2] is 103% (inactive); in assay [2] (setting [8]), 102%; in assay [2] (setting [9]), 103%. In addition, the GFP response, % of DMSO in assay [4] was 104% (inactive); in assay [5], 103% (inactive); in assay [5] (setting [6]), 106%; in assay [5] (setting [7]), 103%.
Turning to `COC(=O)CNc1c(-c2ccccn2)nc2ccc(Br)cn12`, the GFP response vs DMSO in assay [1] is 100% (inactive); in assay [1] (setting [6]) it was 103%; in assay [1] (setting [7]), 100%; in assay [3], 102% (inactive). Also, the values for the GFP response relative to DMSO in assay [2], in assay [2] (setting [8]) and in assay [2] (setting [9]) were 96.7% (inactive), 96% and 96.1%, respectively. Moreover, the GFP response, % of DMSO in assay [4] is 98.7% (inactive); in assay [5], 107% (inactive); in assay [5] (setting [6]), 106%; in assay [5] (setting [7]), 104%.
As for `CCOc1ccc(S(=O)(=O)n2ccnc2C)cc1`, the GFP response vs DMSO was 99.7% (inactive) in assay [1], 100% in assay [1] (setting [6]), 98.4% in assay [1] (setting [7]) and 102% (inactive) in assay [3]. In addition, the figures for the GFP response relative to DMSO in assay [2], in assay [2] (setting [8]) and in assay [2] (setting [9]) were 96.2% (inactive), 97.2% and 98.3%, respectively. The GFP response, % of DMSO is 102% (inactive) in assay [4], 104% (inactive) in assay [5], 103% in assay [5] (setting [6]) and 104% in assay [5] (setting [7]).
Regarding `Cc1cccn2c(=O)c(/C=C(\C#N)C(=O)NCc3ccco3)c(N3CCCC(C)C3)nc12` (stereo unspecified), the GFP response vs DMSO in assay [1] was 99.8% (inactive); in assay [1] (setting [6]), 99.1%; in assay [1] (setting [7]), 99.5%; in assay [3], 98.8% (inactive). Moreover, the GFP response relative to DMSO in assay [2] is 96.1% (inactive); in assay [2] (setting [8]), 96.6%; in assay [2] (setting [9]), 97.2%. In addition, the GFP response, % of DMSO in assay [4] is 101% (inactive); in assay [5], 99.7% (inactive); in assay [5] (setting [6]) it was 100%; in assay [5] (setting [7]), 99.7%.
